Experimental data published in ChEMBL document CHEMBL1287654, “Anticancer activity of N-bis(trifluoromethyl)alkyl-N'-(polychlorophenyl) and N'-(1,2,4-triazolyl) ureas” (2010).

What was measured:
Type in all cases: functional
MDA-MB-435 = assay: Growth inhibition of human MDA-MB-435 cells after 48 hrs by sulforhodamine B assay; conditions: MDA-MB-435, 48 h
In short: (§1)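 NCI 60-cell-line main test over a five-log dose range. GI50 is the molar concentration giving half-growth inhibition, reported as log molar. Subpanel values are median GI50 across that subpanel's lines. Where 50% inhibition was not reached within the tested interval, the highest tested concentration was used.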

MDA-MB-231 = assay: Growth inhibition of human MDA-MB-231 cells after 48 hrs by sulforhodamine B assay; conditions: MDA-MB-231, 48 h; in short: as §1
CAKI-1 = assay: Growth inhibition of human Caki1 cells after 48 hrs by sulforhodamine B assay; conditions: CAKI-1, 48 h; in short: as §1
UO-31 = assay: Growth inhibition of human UO31 cells after 48 hrs by sulforhodamine B assay; conditions: UO-31, 48 h
In short: (§2)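 NCI 60-cell-line main screen across nine tumor types, with five log dose range per compound. GI50 is the molar concentration giving half growth inhibition, reported as the log of the molar concentration that inhibits 50% net cell growth.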

SNB-19 = assay: Growth inhibition of human SNB19 cells after 48 hrs by sulforhodamine B assay; conditions: SNB-19, 48 h; in short: as §2
MOLT-4 = assay: Growth inhibition of human MOLT4 cells after 48 hrs by sulforhodamine B assay; conditions: MOLT-4, 48 h; in short: as §1
HOP-62 = assay: Growth inhibition of human HOP62 cells after 48 hrs by sulforhodamine B assay; conditions: HOP-62, 48 h; in short: as §1
SK-MEL-5 = assay: Growth inhibition of human SK-MEL-5 cells after 48 hrs by sulforhodamine B assay; conditions: SK-MEL-5, 48 h; in short: as §1
[1] = Growth inhibition of human melanoma cell after 48 hrs by sulforhodamine B assay
In short: (§3)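 Subpanel median growth inhibitory concentration: the average sensitivity of each tumor-type subpanel of the NCI 60-cell-line panel, derived from per-cell-line GI50 values. GI50 values came from a five log dose range and are expressed as log molar concentration for 50% net growth inhibition.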

PC-3 = assay: Growth inhibition of human PC3 cells after 48 hrs by sulforhodamine B assay; conditions: PC-3, 48 h; in short: as §1
SK-OV-3 = assay: Growth inhibition of human SKOV3 cells after 48 hrs by sulforhodamine B assay; conditions: SK-OV-3, 48 h; in short: as §1
A498 = assay: Growth inhibition of human A498 cells after 48 hrs by sulforhodamine B assay; conditions: A498, 48 h; in short: as §1
[2] = Growth inhibition of human leukemia cell after 48 hrs by sulforhodamine B assay; in short: as §3
SF-268 [3] = assay: Growth inhibition of human SF268 cells assessed as cell growth at 100 uM after 48 hrs by sulforhodamine B assay relative to control; conditions: SF-268, 48 h, read-out: Activity
In short: (§4)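 One-dose pre-test on MCF7, NCI-H460 and SF-268. Cells were inoculated and pre-incubated on a microtiter plate, then given a single 10^-4 M dose and incubated 48 h. Growth was read spectrophotometrically and expressed as percent of untreated control cells; negative values indicate cell kill.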

Malme-3M = assay: Growth inhibition of human MALME-3M cells after 48 hrs by sulforhodamine B assay; in short: as §1
NCI-H460 = assay: Growth inhibition of human NCI-H460 cells after 48 hrs by sulforhodamine B assay; conditions: NCI-H460, 48 h; in short: as §1
NCI-H522 = assay: Growth inhibition of human NCI-H522 cells after 48 hrs by sulforhodamine B assay; conditions: NCI-H522, 48 h; in short: as §1
[4] = Growth inhibition of human ovarian cancer cell after 48 hrs by sulforhodamine B assay; conditions: Cancer cell lines; in short: as §3
[5] = Growth inhibition of human non-small lung cancer cell after 48 hrs by sulforhodamine B assay; conditions: Cancer cell lines; in short: as §3
UACC-257 = assay: Growth inhibition of human UACC257 cells after 48 hrs by sulforhodamine B assay; conditions: UACC-257, 48 h; in short: as §2
MCF7 [6] = assay: Growth inhibition of human MCF7 cells after 48 hrs by sulforhodamine B assay; conditions: MCF7, 48 h; in short: as §1
LOX IMVI = assay: Growth inhibition of human LOXIMVI cells after 48 hrs by sulforhodamine B assay; in short: as §1
SF-268 [7] = assay: Growth inhibition of human SF268 cells after 48 hrs by sulforhodamine B assay; conditions: SF-268, 48 h; in short: as §1
MCF7 [8] = assay: Growth inhibition of human MCF7 cells assessed as cell growth at 100 uM after 48 hrs by sulforhodamine B assay relative to control; conditions: MCF7, 48 h, read-out: Activity; in short: as §4
NCI-H226 = assay: Growth inhibition of human NCI-H226 cells after 48 hrs by sulforhodamine B assay; conditions: NCI-H226, 48 h; in short: as §1
HCT-116 = assay: Growth inhibition of human HCT116 cells after 48 hrs by sulforhodamine B assay; conditions: HCT-116, 48 h; in short: as §1
UACC-62 = assay: Growth inhibition of human UACC62 cells after 48 hrs by sulforhodamine B assay; conditions: UACC-62, 48 h; in short: as §2
[9] = Growth inhibition of human prostate cancer cell after 48 hrs by sulforhodamine B assay; conditions: Cancer cell lines; in short: as §3
M14 = assay: Growth inhibition of human M14 cells after 48 hrs by sulforhodamine B assay; conditions: M14, 48 h; in short: as §1
A549 = assay: Growth inhibition of human A549 cells after 48 hrs by sulforhodamine B assay; conditions: A549, 48 h; in short: as §1
SNB-75 = assay: Growth inhibition of human SNB75 cells after 48 hrs by sulforhodamine B assay; conditions: SNB-75, 48 h; in short: as §2
OVCAR-5 = assay: Growth inhibition of human OVCAR5 cells after 48 hrs by sulforhodamine B assay; conditions: OVCAR-5, 48 h; in short: as §1
ACHN = assay: Growth inhibition of human ACHN cells after 48 hrs by sulforhodamine B assay; in short: as §1
DU-145 = assay: Growth inhibition of human DU145 cells after 48 hrs by sulforhodamine B assay; conditions: DU-145, 48 h; in short: as §1
IGROV-1 = assay: Growth inhibition of human IGROV1 cells after 48 hrs by sulforhodamine B assay; conditions: IGROV-1, 48 h; in short: as §1
OVCAR-3 = assay: Growth inhibition of human OVCAR-3 cells after 48 hrs by sulforhodamine B assay; conditions: OVCAR-3, 48 h; in short: as §1
COLO 205 = assay: Growth inhibition of human COLO205 cells after 48 hrs by sulforhodamine B assay; conditions: COLO 205, 48 h; in short: as §1
KM12 = assay: Growth inhibition of human KM12 cells after 48 hrs by sulforhodamine B assay; conditions: KM12, 48 h; in short: as §1
SF-539 = assay: Growth inhibition of human SF539 cells after 48 hrs by sulforhodamine B assay; conditions: SF-539, 48 h; in short: as §1
SR = assay: Growth inhibition of human SR cells after 48 hrs by sulforhodamine B assay; in short: as §2
RXF 393 = assay: Growth inhibition of human RXF393 cells after 48 hrs by sulforhodamine B assay; conditions: RXF 393, 48 h; in short: as §1
SN12C = assay: Growth inhibition of human SN12C cells after 48 hrs by sulforhodamine B assay; in short: as §2
OVCAR-4 = assay: Growth inhibition of human OVCAR4 cells after 48 hrs by sulforhodamine B assay; conditions: OVCAR-4, 48 h; in short: as §1
SF-295 = assay: Growth inhibition of human SF295 cells after 48 hrs by sulforhodamine B assay; conditions: SF-295, 48 h; in short: as §1

## CC(NC(=O)Nc1cc(Cl)ccc1Cl)(C(F)(F)F)C(F)(F)F
MDA-MB-435
  GI50: > 100 µM
MDA-MB-231
  GI50: 30.2 µM
CAKI-1
  GI50: 19.1 µM
UO-31
  GI50: 2.4 µM
SNB-19
  GI50: > 100 µM
MOLT-4
  GI50: 9.55 µM
HOP-62
  GI50: 63.1 µM
SK-MEL-5
  GI50: 25.1 µM
[1]
  GI50: 36.3 µM
PC-3
  GI50: 3.47 µM
SK-OV-3
  GI50: > 100 µM
A498
  GI50: > 100 µM
[2]
  GI50: 9.12 µM
SF-268 [3]
  growth at 100 µM: 50%
Malme-3M
  GI50: 17.8 µM
NCI-H460
  GI50: 5.75 µM
NCI-H522
  GI50: 3.09 µM
[4]
  GI50: 24 µM
[5]
  GI50: 9.77 µM
UACC-257
  GI50: 75.9 µM
MCF7 [6]
  GI50: 11.7 µM
LOX IMVI
  GI50: 7.76 µM
SF-268 [7]
  GI50: 72.4 µM
MCF7 [8]
  growth at 100 µM: 34%
NCI-H226
  GI50: 19.5 µM
HCT-116
  GI50: 4.9 µM
UACC-62
  GI50: > 100 µM
[9]
  GI50: 5.75 µM
M14
  GI50: > 100 µM
A549
  GI50: 5.62 µM
SNB-75
  GI50: 4.07 µM
OVCAR-5
  GI50: > 100 µM
ACHN
  GI50: 5.13 µM
DU-145
  GI50: 9.55 µM
IGROV-1
  GI50: 17.8 µM
OVCAR-3
  GI50: 4.17 µM
COLO 205
  GI50: 4.17 µM
KM12
  GI50: 4.37 µM
SF-539
  GI50: 30.2 µM
SR
  GI50: 7.41 µM
RXF 393
  GI50: 77.6 µM
SN12C
  GI50: 8.71 µM
OVCAR-4
  GI50: 10.7 µM
SF-295
  GI50: 3.47 µM

## CCC(NC(=O)Nc1cc(Cl)ccc1Cl)(C(F)(F)F)C(F)(F)F
MDA-MB-435
  GI50: 5.13 µM
MDA-MB-231
  GI50: 3.31 µM
CAKI-1
  GI50: 4.57 µM
UO-31
  GI50: 2.63 µM
SNB-19
  GI50: 4.68 µM
MOLT-4
  GI50: 3.72 µM
HOP-62
  GI50: 10.7 µM
SK-MEL-5
  GI50: 6.61 µM
[1]
  GI50: 5.25 µM
PC-3
  GI50: 2.19 µM
SK-OV-3
  GI50: 10.7 µM
A498
  GI50: 4.17 µM
[2]
  GI50: 3.8 µM
SF-268 [3]
  growth at 100 µM: -99%
Malme-3M
  GI50: 8.13 µM
NCI-H460
  GI50: 2.19 µM
NCI-H522
  GI50: 2.82 µM
[4]
  GI50: 5.5 µM
[5]
  GI50: 3.72 µM
UACC-257
  GI50: 4.79 µM
MCF7 [6]
  GI50: 7.24 µM
LOX IMVI
  GI50: 4.07 µM
SF-268 [7]
  GI50: 4.79 µM
MCF7 [8]
  growth at 100 µM: -89%
NCI-H226
  GI50: 6.17 µM
HCT-116
  GI50: 3.24 µM
UACC-62
  GI50: 4.17 µM
[9]
  GI50: 3.16 µM
M14
  GI50: 5.13 µM
A549
  GI50: 3.47 µM
SNB-75
  GI50: 3.63 µM
OVCAR-5
  GI50: 4.79 µM
ACHN
  GI50: 3.89 µM
DU-145
  GI50: 4.68 µM
IGROV-1
  GI50: 5.62 µM
OVCAR-3
  GI50: 3.09 µM
COLO 205
  GI50: 1.82 µM
KM12
  GI50: 4.07 µM
SF-539
  GI50: 9.55 µM
SR
  GI50: 3.39 µM
RXF 393
  GI50: 10 µM
SN12C
  GI50: 2.82 µM
OVCAR-4
  GI50: 5.62 µM
SF-295
  GI50: 3.47 µM
